Bioassay records: PubChem, Johns Hopkins Ion Channel Center
Only some compounds are listed: those with a hit (about 3.5% of all), similar ones and a draw of the others.
MrgX1 antag = human MrgX1 receptor antagonism, primary screen; 1.3% of 310,000 active; Q96LB2; MRGX1-HEK293 calcium flux, Fluo-4, BAM8-22 antagonism; active compounds read low; AID 588676; B-score at 10 µM;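 active = calcium-response B-score plate-corrected more than 3 library SD below zero, starting fluorescence within 5 deviations, no agonist response on first addition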;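 note: peak minus trough fluorescence over baseline after final BAM8-22 challenge near maximal dose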
Target sequence (Q96LB2 whole entry, looked up): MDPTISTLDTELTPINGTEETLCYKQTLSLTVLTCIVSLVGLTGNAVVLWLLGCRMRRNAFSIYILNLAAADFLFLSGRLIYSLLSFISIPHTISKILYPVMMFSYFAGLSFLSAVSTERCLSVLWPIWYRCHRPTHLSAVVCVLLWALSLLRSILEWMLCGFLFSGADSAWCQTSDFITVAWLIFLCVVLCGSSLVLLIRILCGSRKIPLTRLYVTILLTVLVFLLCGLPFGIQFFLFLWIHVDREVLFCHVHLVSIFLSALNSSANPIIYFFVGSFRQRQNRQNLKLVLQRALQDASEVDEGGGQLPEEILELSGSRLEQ
RGS4 act = RGS4 potentiation or activation; HEK293 M3R/inducible RGS4, carbachol calcium flux Fluo4; active compounds read low; B-score at 10 µM; 0.92% of 310,000 active; AID 463111;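 active = B-score of the integrated calcium signal more than 4 SD below the library mean, with starting fluorescence not abnormally high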;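 note: negative B-score means reduced calcium response which marks RGS4 activation or potentiation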
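test system = M3R-expressing HEK293 line, RGS4 induced by doxycycline | probe or stimulus = carbachol at ECmax as muscarinic agonist stimulus | timing = dye loading 30 min 37 °C, buffer rest 30 min RT | signal = calcium dye Fluo4 fluorescence | evaluation = B score from integrated fluorescence ratio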
MrgX1 agonist = agonists of human MrgX1 receptor. MrgX1-HEK293 cells, Fluo-4 calcium fluorescence, agonist mode; active compounds read high. 0.44% of 310,000 active. B-score at 10 µM. Q96LB2. AID 588627;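 active = calcium response B-score plate-corrected fluorescence ratio at least 3 library SD, with starting fluorescence B-score inside 5 SD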
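Assay system: stable human MrgX1 HEK293 cell line. Quantity: 15,000 cells per well. Schedule: cells plated overnight, dye loaded 0.5 h 37 °C, 0.5 h room temperature. Detection: Fluo-4 NW calcium-flux fluorescence, kinetic read. Read-out basis: peak-minus-minimum fluorescence over baseline, converted to B scores. Control set: positive and negative control wells on each plate.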
RGS4 inh = human RGS4 inhibition; P49798; HEK293 M3R/RGS4 inducible, Fluo-4 calcium flux; active compounds read high; triggered by carbachol at its EC20; B-score at 10 µM; 0.45% of 310,000 active;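 active = B-score, a plate-corrected calcium signal, over three deviations above library mean, with baseline fluorescence within five deviations of library mean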;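 note: RGS4 expression induced by doxycycline in cells with stable M3 receptor; B-score is computed from the integrated fluorescence ratio over baseline after carbachol; higher B-score means a larger calcium signal and so more RGS4 inhibition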
Target sequence (P49798 whole entry, looked up): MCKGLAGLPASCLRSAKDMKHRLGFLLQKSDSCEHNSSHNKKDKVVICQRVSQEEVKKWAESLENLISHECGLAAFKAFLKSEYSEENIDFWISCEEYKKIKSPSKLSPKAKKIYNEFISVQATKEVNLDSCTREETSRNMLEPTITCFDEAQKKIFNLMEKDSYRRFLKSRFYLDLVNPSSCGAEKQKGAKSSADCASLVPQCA
MrgX1 allo act = allosterically activates human MrgX1 receptor signaling | 0.63% of 310,000 active | Q96LB2 | B-score at 10 µM | MrgX1-HEK293, Fluo-4 calcium flux, FDSS; active compounds read high;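 active = plate-corrected calcium response at least 3 library SD above typical, normal starting fluorescence, not activating the receptor alone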;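 note: compound read alongside a low EC10 to EC30 dose of BAM8-22 agonist; peak minus trough fluorescence over baseline measured at the second addition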
MrgX1 ag confirm = confirmation of human MrgX1 receptor agonists | shares compounds with MrgX1 agonist | MrgX1-HEK293, Fluo-4 calcium fluorescence, FDSS | activation, % at 10 µM | 78% of 600 active | AID 602412;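 active = calcium signal rise, corrected for plate position, at least 3 library SD high, with starting brightness within 5 such deviations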
HEK293 Ca flux = activity in parental HEK293 cells lacking MrgX1; shares compounds with MrgX1 antag; Fluo-4 calcium fluorescence, FDSS; fluorescence ratio F(max-min)/F0 at 10 µM; 2% of 4,000 active; AID 624111;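 active = duplicate-averaged calcium fluorescence ratio at least three times the standard deviation of buffer wells, a nonspecific response in parental cells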
HEK293 Ca counter = counter-screen for MrgX1 allosteric activators: effect in parental HEK293 cells; shares compounds with MrgX1 antag; parental HEK293 calcium flux, Fluo-4 fluorescence ratio; active compounds read high; fluorescence ratio F(max-min)/F0 at 10 µM; 0.4% of 4,000 active; AID 624114;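 active = calcium fluorescence ratio, averaged over duplicates, at least 3 SD of the buffer-well ratio, meaning a nonspecific response in receptor-free cells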;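 note: untransfected parental HEK293 lacking MrgX1 used as counterscreen for MrgX1 allosteric activators; fluorescence change taken during the second addition on a kinetic imager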
HEK293 Ca cntr2 = MrgX1 activator counter-screen hit in parental HEK293 cells. shares compounds with MrgX1 antag. Fluo-4 calcium fluorescence (FDSS); active compounds read high. fluorescence ratio F(max-min)/F0 at 10 µM. 8.7% of 4,000 active;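 active = calcium fluorescence ratio at least three times the spread of buffer wells, meaning a non-specific response in parental cells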
The depositor's hits bear a star; i = inactive; x = not tested or not shown.

SMILES | MrgX1 antag | RGS4 act | MrgX1 agonist | RGS4 inh | MrgX1 allo act | MrgX1 ag confirm | HEK293 Ca flux | HEK293 Ca counter | HEK293 Ca cntr2
Cc1cc(C)c2nc(NNC(=O)c3cc(=O)c4ccccc4o3)sc2c1 | i | i | i | i | i | x | x | x | x
O=C1CSc2ccc(C(=O)NCCC3=CCCCC3)cc2N1 | i | i | 119* | i | i | i | i | i | i
O=C(C#Cc1ccccc1)c1ccco1 | i | i | 44* | i | i | 240%* | i | i | i
CC(=O)NC1C(OCCOc2ccc(Cl)cc2C)OC(CO)C(O)C1O (stereo not drawn) | i | i | i | i | i | x | x | x | x
N#Cc1c(NC(=O)CSc2nc(N)cc(=O)[nH]2)sc2c1CCCCCC2 | i | i | i | i | i | x | x | x | x
CC(=O)N1CCN(C(c2ccccc2)c2ccccc2)CC1 | i | i | i | i | i | x | x | x | x
O=C(CSc1ncnc2ccccc12)c1cccs1 | i | i | 29* | i | i | i | i | i | i
Cc1ccc(-c2ccc(CCC(=O)O)n2-c2cccc(O)c2)cc1 | i | i | 28* | i | i | 135%* | i | i | i
COc1ccc(N(CC(=O)Nc2ccccc2C)S(=O)(=O)c2c(C)[nH]c(=O)[nH]c2=O)cc1 | i | i | i | i | i | x | x | x | x
CC(C)NC[C@H](O)c1ccc(O)c(O)c1 | i | x | 32* | x | i | 124%* | i | i | i
O=C(CCc1ccccc1)Nc1nc2n(n1)C(c1ccc(Cl)cc1)CC(=O)N2 (stereo not drawn) | i | i | i | i | i | x | x | x | x
CC(C)NC(=O)CSCc1c(F)cccc1Cl | i | i | i | i | i | x | x | x | x
Cc1ccc(N2C=Nc3ccc(C)c4nc(C)cc2c34)cc1 | i | i | 28* | i | i | 98%* | i | i | i
CCc1nc2c(c(=O)c3ccccc3n2C)c(=O)n1C1CCCCCC1 | i | i | 117* | i | i | 481%* | i | i | 97*
ClCC1=Nc2ccccc2Cc2ccccc21 | i | i | 29* | i | i | 111%* | i | i | i
CCNC(=S)N/N=C/c1ccc(-c2ccccc2)o1 | i | i | i | i | i | x | x | x | x
CCOC(=O)CNc1nc(-c2ccncc2)nc2ccccc12 | i | x | 56* | x | i | 236%* | i | i | 47*
CCC1(C)NC(=O)N(CC(=O)Nc2sc3c(c2C(=O)OC)CCCCC3)C1=O (stereo not drawn) | i | i | 28* | i | i | 437%* | i | i | 128*
COC(=O)c1ccccc1NC(=S)NC(=O)c1ccc(C)cc1 | i | i | 37* | i | i | i | i | i | i
CN(C)C(=O)N1CCN(C(=O)c2ccco2)CC1 | i | i | i | i | i | x | x | x | x
CCc1nc2ccc(C(=O)N3CCN(c4ccccc4)CC3)cc2nc1CC | i | i | i | i | i | x | x | x | x
O=C1NN(c2ccccc2)C(=O)/C1=C\c1ccccc1 | i | i | i | i | i | x | x | x | x
O=C(Nc1nnc(-c2cccs2)o1)c1cccc(C(F)(F)F)c1 | i | i | 75* | i | i | 498%* | i | i | 96*
N=C(N)SCCc1cccc(CCSC(=N)N)c1 | i | i | 40* | i | i | 181%* | i | i | i
